These results are taken from ChEMBL document CHEMBL4033702, “Challenges in the development of an M4 PAM preclinical candidate: The discovery, SAR, and in vivo characterization of a series of 3-aminoazetidine-derived amides” (Bioorg Med Chem Lett, 2017).

Broadly, the IC50 is the concentration that inhibits the measured activity by half. What is called bioavailability is the share of a dose that reaches the circulation, judged against a reference dose that is usually intravenous. What is called EC50 is the concentration at which the effect is half-maximal.

Data set [1] concerns the target T1, Cytochrome P450 1A2 (Homo sapiens, UniProt P05177).
T1 sequence (P05177 whole entry): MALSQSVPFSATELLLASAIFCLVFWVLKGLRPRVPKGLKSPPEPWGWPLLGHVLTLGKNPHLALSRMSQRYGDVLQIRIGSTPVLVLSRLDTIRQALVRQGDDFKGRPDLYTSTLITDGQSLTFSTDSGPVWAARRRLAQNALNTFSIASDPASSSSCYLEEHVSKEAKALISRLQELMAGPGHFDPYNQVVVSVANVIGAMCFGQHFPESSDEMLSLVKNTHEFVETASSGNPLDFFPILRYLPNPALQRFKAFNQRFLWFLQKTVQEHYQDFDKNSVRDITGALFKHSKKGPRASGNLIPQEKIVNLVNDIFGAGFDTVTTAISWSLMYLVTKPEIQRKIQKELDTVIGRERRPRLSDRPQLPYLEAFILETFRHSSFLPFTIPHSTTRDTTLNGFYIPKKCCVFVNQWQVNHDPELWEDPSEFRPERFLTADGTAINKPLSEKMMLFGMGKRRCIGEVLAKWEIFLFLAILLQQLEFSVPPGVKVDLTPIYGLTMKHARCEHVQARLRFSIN
Kind of data set: Inhibition of CYP1A2 (unknown origin). The data set is classed as ADME.

The subject of data set [2] is Rattus norvegicus. Kind of data set: Reversal of amphetamine-induced hyperlocomotion in Sprague-Dawley rat at 1 mg/kg, po pretreated 30 mins post habituation in the chamber followed by amphetamine injection after 30 mins measured after 60 mins. It is filed as functional. Summed up: (§1)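 Male Sprague-Dawley rats, n = 6–24 per dose group, were habituated in the chamber for 30 min. The compound or vehicle (10% tween-80 in water, v/v) was then given orally. Amphetamine 0.75 mg/kg was injected subcutaneously 30 min later. Total ambulations over t = 60–120 min gave % reversal of AHL, reported as mean ± SEM.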

For another data set, the species on record is Macaca fascicularis. The data set is described as follows: Activity at cynomolgus monkey M4 receptor assessed as acetylcholine-induced calcium mobilization.
A short description of data set [3]: Oral bioavailability in Mongrel dog at 2 mg/kg administered as suspension. The data set is classed as ADME, organism-based, Canis lupus familiaris. The following applies: in vivo. Summed up:
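Female mongrel dogs were dosed orally with a 2 mg/kg suspension in a low-excipient vehicle, and oral bioavailability was determined.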

Data set [4] relates to Brain. The data set is described as follows: Drug level in Sprague-Dawley rat brain at 3 mg/kg, po. The following applies: in vivo, read-out: Drug uptake. The data set is classed as ADME, organism-based.
The test system of data set [5] is Canis familiaris. Kind of data set: Volume of distribution at steady state in iv or po dosed Mongrel dog. The following applies: in vivo. The data set is classed as ADME, organism-based, Canis lupus familiaris. In short, it runs like this: (§2)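 IV and PO pharmacokinetics in female mongrel dogs, n = 1–2. The oral dose was a 2–3 mg/kg solution. Vss and oral bioavailability were determined.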

The subject of data set [6] is Rattus norvegicus. Kind of data set: Reversal of amphetamine-induced hyperlocomotion in Sprague-Dawley rat at 10 mg/kg, po pretreated 30 mins post habituation in the chamber followed by amphetamine injection after 30 mins measured after 60 mins. It is filed as functional. In short, it runs like this:
as §1

Data set [7] can be described thus: Clearance in Sprague-Dawley rat. The data set is classed as ADME. The following applies: in vivo. Summed up:
(§3)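 IV and PO pharmacokinetics in male Sprague-Dawley rats, n = 1–3. The oral dose was a 2–3 mg/kg solution. Plasma clearance, Vss and oral bioavailability were determined.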

Another data set has as its target Cytochrome P450 3A4 (Homo sapiens, UniProt P08684). Kind of data set: Time-dependent inhibition of CYP3A4 (unknown origin). The data set is classed as ADME.
Data set [8] has as its system Rattus norvegicus. Kind of data set: Oral bioavailability in Sprague-Dawley rat at 2 to 3 mg/kg. The data set is classed as ADME, organism-based. The following applies: in vivo. In short, it runs like this: as §3
The test system of data set [9] is Rattus norvegicus. The data set is described as follows: Reversal of amphetamine-induced hyperlocomotion in Sprague-Dawley rat assessed as plasma concentration required for the effect at 3 mg/kg, po pretreated 30 mins post habituation in the chamber followed by amphetamine injection after 30 mins measured at 1.5 hrs post dose. It is filed as functional, organism-based. Summed up: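 Rat AHL study: oral dosing 30 min after chamber habituation, then amphetamine 0.75 mg/kg s.c. 30 min later. Terminal plasma concentrations in the study animals were measured 1.5 hr after compound administration. From these, an in vivo plasma EC50 was derived, both total and unbound.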

Data set [10] concerns Brain. The data set is described as follows: Drug level in Sprague-Dawley rat brain at 10 mg/kg, po. The following applies: in vivo, read-out: Drug uptake. The data set is classed as ADME, organism-based.
Data set [11] can be described thus: Clearance in iv or po dosed Sprague-Dawley rat. The following applies: in vivo. It is filed as ADME, organism-based. Summed up:
as §3

In data set [12] the target is T2, Muscarinic acetylcholine receptor M4 (Homo sapiens) (UniProt P08173).
T2 sequence (whole entry): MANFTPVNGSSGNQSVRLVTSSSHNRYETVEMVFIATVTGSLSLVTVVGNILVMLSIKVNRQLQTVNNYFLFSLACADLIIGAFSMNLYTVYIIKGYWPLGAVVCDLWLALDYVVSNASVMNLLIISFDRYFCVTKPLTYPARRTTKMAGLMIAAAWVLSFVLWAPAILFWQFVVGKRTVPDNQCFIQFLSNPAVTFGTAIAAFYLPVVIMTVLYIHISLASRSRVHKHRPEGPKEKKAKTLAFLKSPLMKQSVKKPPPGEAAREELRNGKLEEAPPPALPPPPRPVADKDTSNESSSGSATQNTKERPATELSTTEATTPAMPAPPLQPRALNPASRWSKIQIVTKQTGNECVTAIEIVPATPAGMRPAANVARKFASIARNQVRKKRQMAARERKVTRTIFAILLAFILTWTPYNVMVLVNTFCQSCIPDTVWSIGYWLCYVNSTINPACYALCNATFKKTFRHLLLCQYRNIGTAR
Kind of data set: Activity at human M4 receptor assessed as acetylcholine-induced calcium mobilization. It is filed as functional.

Data set [13] deals with T1, Cytochrome P450 1A2. Kind of data set: Time-dependent inhibition of CYP1A2 (unknown origin). It is filed as ADME.
Data set [14] has as its system Rattus norvegicus. The data set is described as follows: Reversal of amphetamine-induced hyperlocomotion in Sprague-Dawley rat at 0.3 mg/kg, po pretreated 30 mins post habituation in the chamber followed by amphetamine injection after 30 mins measured after 60 mins. It is filed as functional. Summed up:
as §1

The next data set deals with Cytochrome P450 2C19 (Homo sapiens, UniProt P33261). Kind of data set: Time-dependent inhibition of CYP2C19 (unknown origin). It is filed as ADME.
Cytochrome P450 2C19, sequence (P33261 whole entry): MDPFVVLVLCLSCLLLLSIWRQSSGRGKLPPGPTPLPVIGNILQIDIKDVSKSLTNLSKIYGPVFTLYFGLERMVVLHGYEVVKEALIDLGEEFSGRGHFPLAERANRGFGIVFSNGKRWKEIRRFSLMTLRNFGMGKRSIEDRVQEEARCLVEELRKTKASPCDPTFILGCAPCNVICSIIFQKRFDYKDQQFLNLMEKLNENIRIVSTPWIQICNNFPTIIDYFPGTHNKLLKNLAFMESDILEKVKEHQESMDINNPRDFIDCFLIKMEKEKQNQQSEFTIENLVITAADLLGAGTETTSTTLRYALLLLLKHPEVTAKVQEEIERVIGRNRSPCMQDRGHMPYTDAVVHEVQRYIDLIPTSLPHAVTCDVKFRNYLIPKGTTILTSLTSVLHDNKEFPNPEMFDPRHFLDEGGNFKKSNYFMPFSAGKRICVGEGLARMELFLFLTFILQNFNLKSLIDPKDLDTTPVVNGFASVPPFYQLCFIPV
For data set [15], the system named is Brain. Kind of data set: Drug level in Sprague-Dawley rat brain at 0.03 mg/kg, po. The data set is classed as ADME, organism-based. The following applies: in vivo, read-out: Drug uptake.
Data set [16] concerns Canis familiaris. Kind of data set: Oral bioavailability in Mongrel dog at 2 to 3 mg/kg. It is filed as ADME, organism-based, Canis lupus familiaris. The following applies: in vivo. Summed up:
as §2

Cytochrome P450 3A4, sequence (P08684 whole entry): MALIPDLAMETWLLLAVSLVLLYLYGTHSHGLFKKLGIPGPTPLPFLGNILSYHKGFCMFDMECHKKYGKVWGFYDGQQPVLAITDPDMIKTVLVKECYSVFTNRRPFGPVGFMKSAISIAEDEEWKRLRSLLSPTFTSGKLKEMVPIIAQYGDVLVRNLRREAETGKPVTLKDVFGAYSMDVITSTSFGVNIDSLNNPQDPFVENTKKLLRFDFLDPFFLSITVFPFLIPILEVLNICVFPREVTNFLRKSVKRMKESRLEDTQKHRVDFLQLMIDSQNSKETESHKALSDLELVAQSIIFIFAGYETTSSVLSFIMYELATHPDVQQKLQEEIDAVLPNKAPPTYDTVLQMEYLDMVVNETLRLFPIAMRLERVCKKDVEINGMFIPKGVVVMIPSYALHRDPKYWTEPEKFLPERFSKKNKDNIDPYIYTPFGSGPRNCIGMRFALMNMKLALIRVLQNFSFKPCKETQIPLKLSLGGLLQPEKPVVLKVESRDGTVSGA

On Cytochrome P450 1A2 [1], `Cc1nnc2sc(C(=O)NC3CN(c4cccc(F)c4F)C3)c(N)c2c1C` returned a concentration for half-maximal inhibition (IC50) of 25000 nM. Further, the Activity in the data set on Rattus norvegicus [2] was 64%; in the data set with Rattus norvegicus [6] it was 64%; in the data set with Rattus norvegicus [14], 43%. Also, the Kb in the data set listed under Macaca fascicularis amounted to 890 nM; in [12], 2000 nM. The molecule also showed a bioavailability in [3] of 11%. The concentration in the data set on Brain [4] stood at 510 nM; in the data set on Brain [10], 820 nM; with Brain [15] it was 4.6 nM. The molecule also returned a Vdss with Canis familiaris [5] of 1.6 L/kg. Further, the clearance in data set [7] and in data set [11] was 16 mL/min/kg each time. The TDI result at Cytochrome P450 3A4, at Cytochrome P450 1A2 [13] and at Cytochrome P450 2C19 was “Not Active” each time. Further, the F with Rattus norvegicus [8] stood at 38%; in the data set on Canis familiaris [16] it was 20%. In the data set on Rattus norvegicus [9], the fEC50 amounted to 0.66 nM. The EC50 in the data set with Rattus norvegicus [9] (Rattus norvegicus, Sprague-Dawley) was 74 nM.
